# Screening data deposited in PubChem by several laboratories.
# An excerpt weighted towards active compounds, which were near 2% of everything screened.
# Beta2AR agonist: agonists of human beta-2 adrenergic receptor inducing internalization. 0.43% of 340,000 active. AID 504454. Am2.2-beta2AR cells, FAP receptor internalization, flow cytometry. response, % (test concentration not listed). P07550;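 active = response above a set limit, near 3 SD of response in nonfluorescent compounds, cut at about 42% in these data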
# Target sequence (P07550 whole entry, looked up): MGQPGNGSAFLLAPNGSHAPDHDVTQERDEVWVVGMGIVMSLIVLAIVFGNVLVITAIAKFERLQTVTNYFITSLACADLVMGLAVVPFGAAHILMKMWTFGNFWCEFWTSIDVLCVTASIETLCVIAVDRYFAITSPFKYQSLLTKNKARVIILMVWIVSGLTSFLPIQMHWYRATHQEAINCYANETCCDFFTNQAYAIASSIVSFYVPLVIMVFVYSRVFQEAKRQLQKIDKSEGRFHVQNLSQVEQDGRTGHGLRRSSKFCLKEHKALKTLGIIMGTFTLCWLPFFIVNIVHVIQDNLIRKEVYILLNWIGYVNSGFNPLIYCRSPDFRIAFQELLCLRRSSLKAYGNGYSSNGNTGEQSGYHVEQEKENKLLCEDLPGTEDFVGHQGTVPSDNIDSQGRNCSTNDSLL
# NTR1 agonist: NTR1 (human) agonism; NTR1-U2OS beta-arrestin-GFP spot imaging, agonist mode; activation, % at 20 µM; 0.17% of 330,000 active;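 active = activation at or above 40% of the spot to cytoplasm intensity ratio, with at least 20 cells analyzed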;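 also: 0% = DMSO without peptide and 100% = 100 nM NTR1 peptide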
# GRK2 inh: human GRK2 inhibition via aptamer displacement. bead flow cytometry, FAM-aptamer displacement from GRK2. inhibition of aptamer binding, % at 10 µM. 0.59% of 330,000 active;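 active = inhibition of aptamer binding above 40%, roughly 3 SD of noise, on plates passing a quality check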;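 also: median bead fluorescence of bound FAM aptamer so fluorescent compounds give negative values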
# Lipid droplet: hepatic lipid droplet formation modulation; AML12 mouse hepatocytes, oleate lipid droplets, BODIPY imaging; inhibition, % at 6.5 µM; AID 1656; 0.4% of 240,000 active;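 active = lipid droplet intensity inhibited by at least 50%, with more than 500 cells counted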
#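 System: AML12 hepatocytes (mouse). Probe or stimulus: oleic acid at 100 µM to induce lipid droplet formation. Times: overnight treatment with compound plus oleate. Detection: Image-based BODIPY and DAPI two-channel analysis. Evaluation: percent inhibition of filter-corrected integrated lipid droplet intensity per well.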
# Arr AP2 block: blocks beta-arrestin peptide binding to AP2 adaptin | AID 504490 | FITC-arrestin peptide / GST-AP2 beads, flow cytometry; AP2 beta2 appendage carries R879A mutation | inhibition, % at 10 µM | 0.31% of 340,000 active;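 active = inhibition above a set limit, near 3 SD of compounds lacking own fluorescence, cut at about 54% in these data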;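 also: plate controls were DMSO wells for no effect and 5 µM unlabelled arrestin peptide for full effect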
#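 System: GST-AP2 R879A glutathione beads; medium: PBS, Tween 20 0.05%, BSA 0.1%; reagent: fluorescein-tagged arrestin peptide at 50 nM final; schedule: pre-incubation 12 min, peptide binding 1 h, room temperature; detection: flow cytometry, FL1 (488/535 nm); read-out: inhibition as reduced fluorescein signal on beads, percent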
# H9c2 TAG inh: triacylglycerol accumulation inhibition. inhibition, % at 12.5 µM. 0.66% of 230,000 active. H9c2 cells, Nile Red lipid (TAG) fluorescence; cells loaded with 200 µM oleic acid. AID 651582;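 active = pattern-corrected inhibition of lipid staining of at least 50% with the nuclear-stain viability signal not falling by more than 50%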;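 also: 0% = DMSO wells and 100% = triacsin C control wells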
# GRK2 inh confirm: human GRK2 inhibition confirmation, cherry pick 1. shares compounds with GRK2 inh. AID 504451. 4% of 2,000 active. bead-bound GRK2, FAM-aptamer displacement, flow cytometry. aptamer displacement, % at 10 µM;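 active = aptamer displacement above 40%, near three times the noise of non-fluorescent compounds, on plates passing quality checks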;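 also: negative values mostly reflect intrinsic compound fluorescence rather than true enhancement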
# Aptamer quench SP: quenches fluorescent RNA aptamer, GRK2 hit artifact; fluorescence response (% of DMSO), % at 10 µM; 2,000 tested, under 10 active; shares compounds with GRK2 inh; Carboxyfluorescein RNA aptamer on beads, flow cytometry quenching; stronger effect = lower value;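 active = compounds that quench the bead-bound fluorescent RNA probe, cutting fluorescence to under half of the solvent control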;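 also: counterscreen run without GRK2 so only probe quenching by compound is measured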
# * hit, by the source's call; . = not tested or not shown.
SMILES,Beta2AR agonist,NTR1 agonist,GRK2 inh,Lipid droplet,Arr AP2 block,H9c2 TAG inh,GRK2 inh confirm,Aptamer quench SP
C=CCNC(=O)c1onc(CSc2ccc(F)c(F)c2)c1C(=O)NCC=C,5,2,53*,.,-6,-17,-2,105
CCC(C)C(N)C(=O)N1CCCC1C(=O)NC(C(=O)O)C(C)CC (configuration not stated),-8,.,.,.,-13,-1,.,.
O=C(/C=C/c1ccc(S(=O)(=O)NCc2ccco2)cc1)N1CCN(c2ccccc2)CC1,0,1,2,10,-12,8,.,.
CC(=O)NC(c1ccc(F)c(F)c1)c1nc(-c2cccc(F)c2)cs1 (configuration not stated),.,.,.,.,.,-5,.,.
CC1CCCC(C)N1C(=O)COC(=O)c1c[nH]c2ccccc12 (configuration not stated),-7,3,1,.,-3,1,.,.
CC(C)(C)C(=O)Nc1nnc(SCC(=O)NC2CC2)s1,2,0,2,-16,4,.,.,.
CC(=O)c1cccc(NC(=O)C2CC(=O)N(C3CCCC3)C2)c1 (configuration not stated),-2,-2,1,.,34,2,.,.
Cc1ccc(-n2nc3c(=O)n(CC(=O)NCc4ccccc4)nc(C)c3c2C)cc1,4,0,0,8,-9,.,.,.
CCOc1ccc(-n2c(=S)sc3c(=O)n(-c4ccc(F)cc4)c(SCC(=O)O)nc32)cc1,0,1,1,6,1,.,.,.
Cc1cccc2c1cnn2C(=O)CCC(=O)N1CC(C)CC(C)C1 (configuration not stated),-6,3,0,6,4,1,.,.
CCN(/N=C/c1ccc(Cl)cc1)c1cc(=O)n(C)c(=O)[nH]1,2,0,92*,6,.,0,-8,95
N=C1/C(=C\c2ccc(-c3ccc(C(=O)O)cc3)o2)C(=O)N=C2SC=C(c3ccccc3)N12,6,.,.,-5,2,-2,.,.
COc1cccc(NC(=O)C2(C)CCCN2C(=O)C(C)C)c1OC (configuration not stated),.,.,.,.,.,-14,.,.
CCOC(=O)C1(CCCc2ccccc2)CCN(Cc2nccn2CC)CC1,-4,0,0,2,4,-17,.,.
Cc1ccc(-c2c(C#N)c(N)n(-c3ccc(C)cc3)c(=O)c2C#N)cc1,-13,5,42*,1,-4,-25,-7,129
Cc1cccc(CN2CCN(Cc3ccc4nonc4c3)CC2CCO)n1 (configuration not stated),-7,2,41*,3,9,8,-14,101
CCCOc1ccc(N2CC(C(=O)Nc3ccccc3C(=O)NC)CC2=O)cc1 (configuration not stated),-1,2,47*,-3,-21,-14,0,98
Cc1cccc(C(=O)N2CCN(c3ccc(C(F)(F)F)cn3)CC2)c1C,0,1,1,12,24,-6,-13,100
COc1cc(C2N(c3ccccn3)C(=O)C3CCCN32)cc(OC)c1OC (configuration not stated),2,-1,59*,.,26,-1,-2,99
O=C(COc1ccc(/C=N/NC(=O)c2ccncc2)cc1)Nc1ccccc1,0,1,95*,-24,-12,.,-3,100
Cc1ccc(S(=O)(=O)NCCC(=O)NCC(c2cccs2)N(C)C)cc1 (configuration not stated),-3,-3,2,.,43,-9,.,.
CCN(CC)c1ccc(NC(=O)c2nc3nc(C)cc(C(F)F)n3n2)cc1,3,3,48*,15,-1,11,0,93
O=C(CNC(=O)c1ccc(Cl)cc1Cl)OC1CCCCC1=O (configuration not stated),-6,4,0,.,-11,5,.,.
CN(CCOc1ccccc1)C(=O)CCc1nc2sc3c(c2c(=O)[nH]1)CCCC3,-1,6,0,-9,20,-3,0,97
Cc1cc(/C=N/N2CCN(C)CC2)c(C)n1-c1ccccc1F,-1,0,50*,4,6,.,1,99
SMILES,Beta2AR agonist,NTR1 agonist,GRK2 inh,Lipid droplet,Arr AP2 block,H9c2 TAG inh,GRK2 inh confirm,Aptamer quench SP
Cc1[nH]nc2c1/C(=N\O)CCC2,11,0,40,5,2,11,-3,102
Cc1cc(OCC(=O)Nn2cnnc2)ccc1Br,29,0,71*,.,-2,.,6,98
COc1cccc(CNC(=O)c2ccc(Cl)c(S(=O)(=O)N3CCOCC3)c2)c1,3,1,0,.,-4,6,.,.
O=[N+]([O-])c1cc(Br)c(O)c(C=Nc2ccc(N3CCOCC3)cc2)c1,-5,-1,51*,0,12,11,0,103
CC(C)Cc1nc2oc3c(=O)[nH]cnc3c2c2c1CCCC2,-7,5,0,30,-3,.,.,.
CCOc1ccc(C(=O)NNC(=O)CNC(=O)c2ccc(C)s2)cc1OC,3,-2,0,.,6,19,.,.
CC(C)Sc1nc2c([nH]1)c(=N)ncn2Cc1ccccc1,-10,0,81*,-1,-36,-9,0,97
CC(C)(C)c1ccc(OCC(=O)Nc2ccc(C(=O)Nc3ccccc3C(=O)O)cc2)cc1,2,3,0,-1,-10,1,.,.
O=C(NCc1ccccc1)c1cc(C2COCCN2C(=O)c2cccs2)on1 (configuration not stated),.,.,.,.,.,4,.,.
CC(=O)N1CCN(Cc2nc3cc(NC(=O)c4ccccc4)ccc3n2C)CC1,0,0,0,.,0,6,.,.
Cc1cc2c(c(=O)o1)C(c1ccc([N+](=O)[O-])o1)C(C#N)=C(N)O2 (configuration not stated),9,1,3,0,30,7,.,.
CC1CCCCN1C(=O)Cn1cc(C(=O)c2ccco2)c2ccccc21 (configuration not stated),-5,0,97*,0,-2,12,2,98
CN(C)c1ccc(C(C(=O)NCC2CCCO2)N(Cc2ccccc2)C(=O)c2snc(C(N)=O)c2N)cc1 (configuration not stated),24,3,1,0,1,.,.,.
CC(C)COc1cccc(C(=O)N(CC(=O)Nc2ccccc2C(F)(F)F)Cc2ccco2)c1,-4,6,4,.,3,5,.,.
